Values joined by “and” are separate entries in the source; they are usually repeats but may differ in a detail not shown here. Equal entries are not always repeated.
What was measured:
Assay type in all cases: toxicity, cell-based
[1] = tested on: Fibroblast; assay: Multiplex assay against human fibroblast
Summary of the method: (§1)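 Tubulin, mitochondrial-mass and membrane-permeability phenotypes are per cents of healthy-nucleus cells. Cells were gated by CellPathfinder machine learning into Hoechst high-intensity objects or normal cells, normal cells into healthy, pyknosed or fragmented nuclei, and pyknosed cells into mitotic or apoptotic. Before that, live cells stained at seeding with Hoechst33342, BioTracker Green Microtubule Cytoskeleton Dye, MitoTracker Red and Annexin V Alexa Fluor 680 were imaged on a CQ1 microscope at 37°C and 5% CO2 after compound addition.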

[2] = tested on: HEK-293T; assay: Multiplex assay against HEK293T; conditions: human; summary of the method: as §1
[3] = tested on: U2OS; assay: Multiplex assay against U2OS; conditions: human; summary of the method: as §1
[4] = 12 h, 1 µM, compound concentration 1 uM
[5] = 12 h, 10 µM, compound concentration 10 uM
[6] = 24 h, 1 µM, compound concentration 1 uM
[7] = 24 h, 10 µM, compound concentration 10 uM
[8] = 48 h, 1 µM, compound concentration 1 uM
[9] = 48 h, 10 µM, compound concentration 10 uM

SMILES: COc1c(Nc2ccc(S(C)(=O)=O)nc2C)ncnc1OC1CCN(C(=O)OC(C)C)CC1 [ADP-597]
- Population Apoptotic (%) [1, 4]: 57% and 42%
- Population Fragmented Nuclei (%) [1, 4]: 14% and 27%
- Population Healthy Nuclei (%) [1, 4]: 71% and 40%
- Population Hoechst High Intensity Objects (%) [1, 4]: 3% and 4%
- Population Membrane Permeable-Phenotype (%) [1, 4]: 0% and 2%
- Population Mitochondria Different-Phenotype (%) [1, 4]: 10% and 7%
- Population Mitotic Cells (%) [1, 4]: 42% and 57%
- Population Normal (%) [1, 4]: 96% and 95%
- Population Pyknosed Nuclei (%) [1, 4]: 14% and 33%
- Population Tubulin-Different-Phenotype (%) [1, 4]: 34% and 27%
- Total Cell Count [1, 4]: 133 and 105
- Population Apoptotic (%) [1, 5]: 44% and 39%
- Population Fragmented Nuclei (%) [1, 5]: 21% and 43%
- Population Healthy Nuclei (%) [1, 5]: 58% and 27%
- Population Hoechst High Intensity Objects (%) [1, 5]: 2%
- Population Membrane Permeable-Phenotype (%) [1, 5]: 0% and 11%
- Population Mitochondria Different-Phenotype (%) [1, 5]: 15% and 14%
- Population Mitotic Cells (%) [1, 5]: 56% and 60%
- Population Normal (%) [1, 5]: 97% and 98%
- Population Pyknosed Nuclei (%) [1, 5]: 20% and 28%
- Population Tubulin-Different-Phenotype (%) [1, 5]: 54% and 77%
- Total Cell Count [1, 5]: 127 and 100
- Population Apoptotic (%) [1, 6]: 47% and 37%
- Population Fragmented Nuclei (%) [1, 6]: 17% and 25%
- Population Healthy Nuclei (%) [1, 6]: 67% and 50%
- Population Hoechst High Intensity Objects (%) [1, 6]: 4% and 10%
- Population Membrane Permeable-Phenotype (%) [1, 6]: 0% and 10%
- Population Mitochondria Different-Phenotype (%) [1, 6]: 1% and 2%
- Population Mitotic Cells (%) [1, 6]: 52% and 62%
- Population Normal (%) [1, 6]: 95% and 89%
- Population Pyknosed Nuclei (%) [1, 6]: 15% and 24%
- Population Tubulin-Different-Phenotype (%) [1, 6]: 27% and 48%
- Total Cell Count [1, 6]: 146 and 109
- Population Apoptotic (%) [1, 7]: 52% and 27%
- Population Fragmented Nuclei (%) [1, 7]: 20% and 49%
- Population Healthy Nuclei (%) [1, 7]: 60% and 31%
- Population Hoechst High Intensity Objects (%) [1, 7]: 5% and 6%
- Population Membrane Permeable-Phenotype (%) [1, 7]: 0% and 10%
- Population Mitochondria Different-Phenotype (%) [1, 7]: 5% and 3%
- Population Mitotic Cells (%) [1, 7]: 47% and 72%
- Population Normal (%) [1, 7]: 94% and 93%
- Population Pyknosed Nuclei (%) [1, 7]: 18% and 19%
- Population Tubulin-Different-Phenotype (%) [1, 7]: 41% and 75%
- Total Cell Count [1, 7]: 131 and 99
- Population Apoptotic (%) [1, 8]: 64% and 42%
- Population Fragmented Nuclei (%) [1, 8]: 25% and 28%
- Population Healthy Nuclei (%) [1, 8]: 63% and 51%
- Population Hoechst High Intensity Objects (%) [1, 8]: 2% and 9%
- Population Membrane Permeable-Phenotype (%) [1, 8]: 0% and 2%
- Population Mitochondria Different-Phenotype (%) [1, 8]: 4% and 0%
- Population Mitotic Cells (%) [1, 8]: 35% and 57%
- Population Normal (%) [1, 8]: 97% and 90%
- Population Pyknosed Nuclei (%) [1, 8]: 11% and 20%
- Population Tubulin-Different-Phenotype (%) [1, 8]: 30% and 59%
- Total Cell Count [1, 8]: 152 and 102
- Population Apoptotic (%) [1, 9]: 73% and 75%
- Population Fragmented Nuclei (%) [1, 9]: 29% and 56%
- Population Healthy Nuclei (%) [1, 9]: 58% and 36%
- Population Hoechst High Intensity Objects (%) [1, 9]: 8% and 2%
- Population Membrane Permeable-Phenotype (%) [1, 9]: 0% and 2%
- Population Mitochondria Different-Phenotype (%) [1, 9]: 20% and 18%
- Population Mitotic Cells (%) [1, 9]: 26% and 25%
- Population Normal (%) [1, 9]: 91% and 97%
- Population Pyknosed Nuclei (%) [1, 9]: 12% and 7%
- Population Tubulin-Different-Phenotype (%) [1, 9]: 57% and 84%
- Total Cell Count [1, 9]: 131 and 108
- Population Apoptotic (%) [2, 4]: 29% and 38%
- Population Fragmented Nuclei (%) [2, 4]: 5% and 4%
- Population Healthy Nuclei (%) [2, 4]: 78% and 80%
- Population Hoechst High Intensity Objects (%) [2, 4]: 6% and 3%
- Population Membrane Permeable-Phenotype (%) [2, 4]: 0%
- Population Mitochondria Different-Phenotype (%) [2, 4]: 47% and 62%
- Population Mitotic Cells (%) [2, 4]: 70% and 62%
- Population Normal (%) [2, 4]: 93% and 96%
- Population Pyknosed Nuclei (%) [2, 4]: 16% and 14%
- Population Tubulin-Different-Phenotype (%) [2, 4]: 36% and 25%
- Total Cell Count [2, 4]: 430 and 347
- Population Apoptotic (%) [2, 5]: 47%
- Population Fragmented Nuclei (%) [2, 5]: 7%
- Population Healthy Nuclei (%) [2, 5]: 75% and 72%
- Population Membrane Permeable-Phenotype (%) [2, 5]: 0%
- Population Mitochondria Different-Phenotype (%) [2, 5]: 70% and 71%
- Population Mitotic Cells (%) [2, 5]: 52%
- Population Normal (%) [2, 5]: 91% and 74%
- Population Pyknosed Nuclei (%) [2, 5]: 17% and 20%
- Population Tubulin-Different-Phenotype (%) [2, 5]: 44% and 36%
- Total Cell Count [2, 5]: 302 and 238
- Population Apoptotic (%) [2, 6]: 23% and 30%
- Population Fragmented Nuclei (%) [2, 6]: 7% and 6%
- Population Healthy Nuclei (%) [2, 6]: 81% and 84%
- Population Hoechst High Intensity Objects (%) [2, 6]: 2% and 3%
- Population Membrane Permeable-Phenotype (%) [2, 6]: 0% and 1%
- Population Mitochondria Different-Phenotype (%) [2, 6]: 20% and 34%
- Population Mitotic Cells (%) [2, 6]: 76% and 69%
- Population Normal (%) [2, 6]: 97% and 96%
- Population Pyknosed Nuclei (%) [2, 6]: 11% and 9%
- Population Tubulin-Different-Phenotype (%) [2, 6]: 16% and 15%
- Total Cell Count [2, 6]: 587 and 447
- Population Apoptotic (%) [2, 7]: 44% and 63%
- Population Fragmented Nuclei (%) [2, 7]: 9% and 11%
- Population Healthy Nuclei (%) [2, 7]: 74% and 71%
- Population Hoechst High Intensity Objects (%) [2, 7]: 7% and 21%
- Population Membrane Permeable-Phenotype (%) [2, 7]: 0%
- Population Mitochondria Different-Phenotype (%) [2, 7]: 58% and 54%
- Population Mitotic Cells (%) [2, 7]: 55% and 36%
- Population Normal (%) [2, 7]: 92% and 78%
- Population Pyknosed Nuclei (%) [2, 7]: 15% and 17%
- Population Tubulin-Different-Phenotype (%) [2, 7]: 38% and 25%
- Total Cell Count [2, 7]: 355 and 300
- Population Apoptotic (%) [2, 8]: 25% and 36%
- Population Fragmented Nuclei (%) [2, 8]: 13%
- Population Healthy Nuclei (%) [2, 8]: 78% and 77%
- Population Hoechst High Intensity Objects (%) [2, 8]: 2% and 5%
- Population Membrane Permeable-Phenotype (%) [2, 8]: 0% and 1%
- Population Mitochondria Different-Phenotype (%) [2, 8]: 18% and 23%
- Population Mitotic Cells (%) [2, 8]: 75% and 63%
- Population Normal (%) [2, 8]: 97% and 94%
- Population Pyknosed Nuclei (%) [2, 8]: 8% and 9%
- Population Tubulin-Different-Phenotype (%) [2, 8]: 13% and 14%
- Total Cell Count [2, 8]: 924 and 590
- Population Apoptotic (%) [2, 9]: 35% and 43%
- Population Fragmented Nuclei (%) [2, 9]: 15% and 13%
- Population Healthy Nuclei (%) [2, 9]: 73%
- Population Hoechst High Intensity Objects (%) [2, 9]: 4% and 10%
- Population Membrane Permeable-Phenotype (%) [2, 9]: 0%
- Population Mitochondria Different-Phenotype (%) [2, 9]: 38% and 32%
- Population Mitotic Cells (%) [2, 9]: 64% and 56%
- Population Normal (%) [2, 9]: 95% and 89%
- Population Pyknosed Nuclei (%) [2, 9]: 11% and 12%
- Population Tubulin-Different-Phenotype (%) [2, 9]: 23% and 18%
- Total Cell Count [2, 9]: 494 and 392
- Population Apoptotic (%) [3, 4]: 82% and 75%
- Population Fragmented Nuclei (%) [3, 4]: 23% and 13%
- Population Healthy Nuclei (%) [3, 4]: 68% and 78%
- Population Hoechst High Intensity Objects (%) [3, 4]: 2% and 3%
- Population Membrane Permeable-Phenotype (%) [3, 4]: 7% and 11%
- Population Mitochondria Different-Phenotype (%) [3, 4]: 1%
- Population Mitotic Cells (%) [3, 4]: 17% and 25%
- Population Normal (%) [3, 4]: 97% and 96%
- Population Pyknosed Nuclei (%) [3, 4]: 8%
- Population Tubulin-Different-Phenotype (%) [3, 4]: 5% and 2%
- Total Cell Count [3, 4]: 208 and 95
- Population Apoptotic (%) [3, 5]: 93% and 85%
- Population Fragmented Nuclei (%) [3, 5]: 27% and 10%
- Population Healthy Nuclei (%) [3, 5]: 60% and 77%
- Population Hoechst High Intensity Objects (%) [3, 5]: 8% and 4%
- Population Membrane Permeable-Phenotype (%) [3, 5]: 7%
- Population Mitochondria Different-Phenotype (%) [3, 5]: 2% and 3%
- Population Mitotic Cells (%) [3, 5]: 6% and 14%
- Population Normal (%) [3, 5]: 91% and 95%
- Population Pyknosed Nuclei (%) [3, 5]: 11%
- Population Tubulin-Different-Phenotype (%) [3, 5]: 4% and 1%
- Total Cell Count [3, 5]: 266 and 128
- Population Apoptotic (%) [3, 6]: 88% and 80%
- Population Fragmented Nuclei (%) [3, 6]: 24% and 12%
- Population Healthy Nuclei (%) [3, 6]: 67% and 79%
- Population Hoechst High Intensity Objects (%) [3, 6]: 3%
- Population Membrane Permeable-Phenotype (%) [3, 6]: 7% and 8%
- Population Mitochondria Different-Phenotype (%) [3, 6]: 3%
- Population Mitotic Cells (%) [3, 6]: 11% and 20%
- Population Normal (%) [3, 6]: 96%
- Population Pyknosed Nuclei (%) [3, 6]: 7% and 8%
- Population Tubulin-Different-Phenotype (%) [3, 6]: 3% and 5%
- Total Cell Count [3, 6]: 239 and 129
- Population Apoptotic (%) [3, 7]: 88% and 83%
- Population Fragmented Nuclei (%) [3, 7]: 30% and 11%
- Population Healthy Nuclei (%) [3, 7]: 61% and 80%
- Population Hoechst High Intensity Objects (%) [3, 7]: 6% and 5%
- Population Membrane Permeable-Phenotype (%) [3, 7]: 8% and 6%
- Population Mitochondria Different-Phenotype (%) [3, 7]: 2% and 4%
- Population Mitotic Cells (%) [3, 7]: 12% and 16%
- Population Normal (%) [3, 7]: 93% and 94%
- Population Pyknosed Nuclei (%) [3, 7]: 8%
- Population Tubulin-Different-Phenotype (%) [3, 7]: 4% and 1%
- Total Cell Count [3, 7]: 305 and 155
- Population Apoptotic (%) [3, 8]: 80% and 81%
- Population Fragmented Nuclei (%) [3, 8]: 19% and 20%
- Population Healthy Nuclei (%) [3, 8]: 72% and 67%
- Population Hoechst High Intensity Objects (%) [3, 8]: 2%
- Population Membrane Permeable-Phenotype (%) [3, 8]: 6% and 5%
- Population Mitochondria Different-Phenotype (%) [3, 8]: 5% and 4%
- Population Mitotic Cells (%) [3, 8]: 19% and 18%
- Population Normal (%) [3, 8]: 97%
- Population Pyknosed Nuclei (%) [3, 8]: 7% and 12%
- Population Tubulin-Different-Phenotype (%) [3, 8]: 2%
- Total Cell Count [3, 8]: 339 and 185
- Population Apoptotic (%) [3, 9]: 79% and 92%
- Population Fragmented Nuclei (%) [3, 9]: 24% and 10%
- Population Healthy Nuclei (%) [3, 9]: 62% and 77%
- Population Hoechst High Intensity Objects (%) [3, 9]: 6% and 3%
- Population Membrane Permeable-Phenotype (%) [3, 9]: 6% and 4%
- Population Mitochondria Different-Phenotype (%) [3, 9]: 4% and 0%
- Population Mitotic Cells (%) [3, 9]: 20% and 8%
- Population Normal (%) [3, 9]: 93% and 96%
- Population Pyknosed Nuclei (%) [3, 9]: 13% and 11%
- Population Tubulin-Different-Phenotype (%) [3, 9]: 2%
- Total Cell Count [3, 9]: 356 and 223

— ChEMBL document CHEMBL5724801, “EUbOPEN Chemogenomics Library - Multiplex” (2024)
